Measurements taken from ChEMBL document CHEMBL1145444, “Mechanism-based thrombin inhibitors: design, synthesis, and molecular docking of a new selective 2-oxo-2H-1-benzopyran derivative” (J Med Chem, 2007).
Blank lines part the entries; values can stand above or below the molecule they belong to.

Assays:
[1] = molecular target: Prothrombin (Homo sapiens) (UniProt P00734); experiment: Inhibition of thrombin assessed as residual activity at 100 uM after 10 min
In short: (§1)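 Isolated, purified thrombin was incubated with inhibitor for 10 min, then its proteolytic activity was measured. Screening used 100 µM inhibitor, with lower concentrations for potent compounds. Values are reported as percentage of residual enzyme activity.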

[2] = molecular target: Prothrombin (Homo sapiens) (UniProt P00734); experiment: Ratio of kcat for thrombin to Ki for thrombin
In short: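 Partition ratio is the ratio of product released per inactivation event, calculated as k_cat/k_i, on thrombin.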

Homo sapiens [3] = species on record: Homo sapiens; experiment: Selectivity for thrombin over alpha chymotrypsin
In short: (§2)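 Inactivation rate constant (k_i) and K_I were determined by one of two methods depending on the protease. In the progress-curve method, inhibitor competes with a chromogenic substrate. In the preincubation method, enzyme and inhibitor are incubated first and remaining activity is sampled at regular time intervals. k_i/K_I serves as the potency index, and selectivity is taken as the ratio of k_i/K_I between proteases.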

[4] = molecular target: Prothrombin (Homo sapiens) (UniProt P00734); experiment: Ratio of Ki for thrombin to K(inactivation) for thrombin; in short: as §2
Homo sapiens [5] = species on record: Homo sapiens; experiment: Ratio of Ki for alpha chymotrypsin to K(inactivation) for alpha chymotrypsin; in short: as §2
[6] = molecular target: Prothrombin (Homo sapiens) (UniProt P00734); experiment: Inhibition of thrombin assessed as residual activity at 2 uM after 10 min; in short: as §1
[7] = molecular target: Prothrombin (Homo sapiens) (UniProt P00734); experiment: Inhibition of thrombin assessed as residual activity at 10 uM after 10 min; in short: as §1

Compound: O=C(Nc1cc(Cl)ccc1Cl)c1cc2cc(CCl)ccc2oc1=O
Activity [1]: 91%

Compound: O=C(Nc1cc(Cl)ccc1O)c1cc2cc(CCl)ccc2oc1=O
Activity [1]: 110%

Compound: CCOC(=O)COc1ccc(Cl)cc1COC(=O)c1cc2cc(CCl)ccc2oc1=O
Activity [1]: 95%

Compound: CCNC(=O)COc1ccc(Cl)cc1OC(=O)c1cc2cc(CCl)ccc2oc1=O
Ratio [4]: 3460 M⁻¹ s⁻¹
partition ratio kcat/ki [2]: 13.5
Ratio (Homo sapiens [3]): 5
Ratio (Homo sapiens [5]): 755 M⁻¹ s⁻¹
Activity [6]: 11%
Activity [7]: 3%

Compound: O=C(OCc1cc(Cl)ccc1O)c1cc2cc(CCl)ccc2oc1=O
Activity [1]: 101%

More lines, now with the values ahead:

Activity [1]: 103%
Compound: O=C(OCc1cc(Cl)ccc1Cl)c1cc2cc(CCl)ccc2oc1=O

Activity [1]: 94%
Compound: O=C(Oc1cc(Cl)ccc1Cl)c1cc2cc(Oc3ccccc3)ccc2oc1=O

partition ratio kcat/ki [2]: 2.8
Ratio (Homo sapiens [3]): 0.01
Compound: O=C(Oc1cccc(Cl)c1)c1cc2cc(CCl)ccc2oc1=O

Activity [1]: 60%
Compound: Nc1ccc(Cl)cc1OC(=O)c1cc2cc(CCl)ccc2oc1=O

partition ratio kcat/ki [2]: 1.8
Ratio (Homo sapiens [3]): 0.13
Compound: O=C(Oc1cc(Cl)ccc1Cl)c1cc2cc(CCl)ccc2oc1=O

Activity [1]: 90%
Compound: O=C(Oc1cccc(Cl)c1)c1cc2cc(Oc3ccccc3)ccc2oc1=O
